ChEMBL document CHEMBL1151747, “Orally bioavailable isothioureas block function of the chemokine receptor CXCR4 in vitro and in vivo” (J Med Chem, 2008)
pIC50: −log10 of the molar value.

How the values were obtained:
[1] = target: T1, C-X-C chemokine receptor type 4 (Homo sapiens, UniProt P61073); test: Displacement of [125I]CXCL12 from CXCR4 in human CEM cells; assay type: cell-based, CCRF-CEM
Summary of the method: (§1)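 Scintillation proximity assay. Membranes come from CEM cells (human CXCR4) or IR983F cells (rat CXCR4), prepared by homogenization in 20 mM HEPES, 1 mM EDTA pH 7.4 and stored at -80 °C. Nonspecific binding is defined with 400 nM unlabeled CXCL12. Incubation is 2 h at room temperature with shaking, then scintillation counting.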

[2] = target: T1, C-X-C chemokine receptor type 4; test: Activity at CXCR4 in human CEM cells assessed as inhibition of CXCL12-induced calcium mobilization; assay type: functional, cell-based, CCRF-CEM
Summary of the method: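 CEM cells are loaded with 4 µM Fluo-4 for 1 h at 37 °C, washed, then preincubated with antagonist for 2 h. Wells are run in quadruplicate on FLIPR.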

[3] = target: C-X-C chemokine receptor type 4 (Rattus norvegicus, UniProt O08565); test: Displacement of [125I]CXCL12 from CXCR4 in rat IR983F cells; assay type: cell-based; summary of the method: as §1
[4] = system: Human immunodeficiency virus 1; test: Antiviral activity against X4-tropic HIV1 3B assessed as inhibition of viral attachment; assay type: functional, organism-based; conditions: Human immunodeficiency virus 1, 3B

T1 sequence (P61073 whole entry): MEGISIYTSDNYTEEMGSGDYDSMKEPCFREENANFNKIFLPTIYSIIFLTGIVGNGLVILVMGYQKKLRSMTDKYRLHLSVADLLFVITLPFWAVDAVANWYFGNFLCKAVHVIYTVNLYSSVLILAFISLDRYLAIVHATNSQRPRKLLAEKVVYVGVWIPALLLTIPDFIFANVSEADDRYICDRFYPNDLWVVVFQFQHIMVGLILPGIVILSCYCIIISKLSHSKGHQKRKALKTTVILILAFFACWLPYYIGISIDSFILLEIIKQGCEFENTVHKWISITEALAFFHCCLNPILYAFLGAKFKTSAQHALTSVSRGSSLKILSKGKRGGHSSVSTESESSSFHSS
Sequence of C-X-C chemokine receptor type 4 (Rattus norvegicus, UniProt O08565) (O08565 whole entry): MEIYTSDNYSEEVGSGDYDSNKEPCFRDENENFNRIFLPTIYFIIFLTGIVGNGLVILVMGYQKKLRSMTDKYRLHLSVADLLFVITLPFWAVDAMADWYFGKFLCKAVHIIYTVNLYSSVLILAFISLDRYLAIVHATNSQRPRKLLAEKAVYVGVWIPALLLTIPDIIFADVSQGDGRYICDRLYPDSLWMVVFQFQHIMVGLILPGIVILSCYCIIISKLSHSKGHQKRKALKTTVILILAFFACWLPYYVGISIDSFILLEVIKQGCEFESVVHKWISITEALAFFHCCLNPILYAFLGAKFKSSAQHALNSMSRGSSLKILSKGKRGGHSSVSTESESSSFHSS

SMILES	pIC50 [1]	pIC50 [2]	pIC50 [3]	pIC50 [4]	IC90 [4] [nM]
NC(N)=NCCC[C@@H]1NC(=O)[C@H](CCCN=C(N)N)NC(=O)[C@@H](Cc2ccc(O)cc2)NC(=O)CNC(=O)[C@H](c2ccc3ccccc3c2)NC1=O	6.96		5.84		
C1=C(CS/C(=N\C2CCCCCC2)NC2CCCCCC2)N2CCN=C2S1	7.60	8.51		7.30	820
c1ccc2c(c1)nc1scc(CS/C(=N\C3CCCCC3)NC3CCCCC3)n12	< 5.00	5.09			
CC1(C)CN2C(CS/C(=N\C3CCCCCC3)NC3CCCCCC3)=CSC2=N1	8.06	8.68		8.00	130
C1=C(CSC(=NC2CCCCC2)NC2CCCCCC2)N2CCN=C2S1	7.55	8.18		7.40	1140
c1cc(CN2CCCNCCNCCCNCC2)ccc1CN1CCCNCCNCCCNCC1 [PLERIXAFOR]				8.52	50

Further lines, results first:

pIC50 [1]	pIC50 [2]	pIC50 [3]	pIC50 [4]	IC90 [4] [nM]	SMILES
6.07	7.12				CCCCCCNC(=NC1CCCCC1)SCC1=CSC2=NCCN12
7.09	7.89				C1=C(CSC(=NC2CCCCC2)NC2C3CC4CC(C3)CC2C4)N2CCN=C2S1 (stereo not given)
5.81	6.36				CC(C)(C)C1CCC(NC(=NC2CCCCC2)SCC2=CSC3=NCCN23)CC1 (stereo not given)
5.00	5.65				c1ccc(CNC(=NC2CCCCC2)SCC2CSC3=NCCN32)cc1 (stereo not given)
6.73	7.24				C1=C(CS/C(=N\C2CCCCC2)NC2CCCCC2)N2CCCN=C2S1
5.73	6.52				C1=C(CS/C(=N\C2CCCCC2)NC23CC4CC(CC(C4)C2)C3)N2CCN=C2S1
